# Test results taken from ChEMBL document CHEMBL5357072, “Structural Modification of Noscapine via Photoredox/Nickel Dual Catalysis for the Discovery of S-Phase Arresting Agents” (ACS Med Chem Lett, 2024).
# Tests used:
# JeKo-1 [1] = assay: Antiproliferative activity against human JeKo-1 cells assessed as inhibition of cell growth incubated for 48 hrs by CCK8 assay; assay type: functional, cell-based; details: JeKo-1, 48 h
# Summary of the method: (§1)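 CCK-8 growth-inhibition assay in the malignant haematological lines MOLM-13, NB4 and Jeko-1 and in normal PBMC. Cells were treated across a range of doses and IC50 taken as the half-maximal growth-inhibitory concentration. Data are mean ± SD of triplicate samples, and experiments were repeated at least three times.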
# MOLM-13 [2] = assay: Antiproliferative activity against human MOLM-13 cells assessed as inhibition of cell growth incubated for 48 hrs by CCK8 assay; assay type: functional, cell-based; details: MOLM-13, 48 h; summary of the method: as §1
# NB-4 [3] = assay: Antiproliferative activity against human NB4 cells assessed as inhibition of cell growth incubated for 48 hrs by CCK8 assay; assay type: functional, cell-based; details: NB-4, 48 h; summary of the method: as §1
# MOLM-13 [4] = assay: Induction of apoptosis in human MOLM-13 cells assessed as viable cells at 5 uM incubated for 48 hrs by Annexin V-FITC/PI staining based flow cytometric analysis (reference value: 92.24%); assay type: functional; details: read-out: Activity
# MOLM-13 [5] = assay: Cell cycle arrest in human MOLM-13 cells assessed as accumulation of S phase cells at 2.5 uM incubated for 24 hrs by RNase A/PI staining based flow cytometry analysis (reference value: 50.12%); assay type: functional
# MOLM-13 [6] = assay: Induction of apoptosis in human MOLM-13 cells assessed as early apoptotic cells at 10 uM incubated for 48 hrs by Annexin V-FITC/PI staining based flow cytometric analysis (reference value: 4.10%); assay type: functional
# MOLM-13 [7] = assay: Induction of apoptosis in human MOLM-13 cells assessed as late apoptotic cells at 2.5 uM incubated for 48 hrs by Annexin V-FITC/PI staining based flow cytometric analysis (reference value: 3.17%); assay type: functional
# MOLM-13 [8] = assay: Cell cycle arrest in human MOLM-13 cells assessed as accumulation of G2/M phase cells at 2.5 uM incubated for 24 hrs by RNase A/PI staining based flow cytometry analysis (reference value: 11.74%); assay type: functional
# MOLM-13 [9] = assay: Cell cycle arrest in human MOLM-13 cells assessed as accumulation of S phase cells at 5 uM incubated for 24 hrs by RNase A/PI staining based flow cytometry analysis (reference value: 50.12%); assay type: functional
# MOLM-13 [10] = assay: Antiproliferative activity against human MOLM-13 cells assessed as cell growth inhibition at 10 uM incubated for 48 hrs by CCK8 assay relative to control; assay type: functional; details: read-out: GI
# Summary of the method: (§2)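 Single-concentration screen of six cancer cell lines. Cells were exposed to 10 μM compound and growth was measured by CCK-8 assay. Results are reported as inhibition rate at 10 μM.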
# MOLM-13 [11] = assay: Induction of apoptosis in human MOLM-13 cells assessed as viable cells at 2.5 uM incubated for 48 hrs by Annexin V-FITC/PI staining based flow cytometric analysis (reference value: 92.24%); assay type: functional; details: read-out: Activity
# MOLM-13 [12] = assay: Induction of apoptosis in human MOLM-13 cells assessed as necrotic cells at 2.5 uM incubated for 48 hrs by Annexin V-FITC/PI staining based flow cytometric analysis (reference value: 0.48%); assay type: functional
# MOLM-13 [13] = assay: Cell cycle arrest in human MOLM-13 cells assessed as accumulation of S phase cells at 10 uM incubated for 24 hrs by RNase A/PI staining based flow cytometry analysis (reference value: 50.12%); assay type: functional
# MOLM-13 [14] = assay: Cell cycle arrest in human MOLM-13 cells assessed as accumulation of G2/M phase cells at 10 uM incubated for 24 hrs by RNase A/PI staining based flow cytometry analysis (reference value: 11.74%); assay type: functional
# JeKo-1 [15] = assay: Antiproliferative activity against human JeKo-1 cells assessed as cell growth inhibition at 10 uM incubated for 48 hrs by CCK8 assay relative to control; assay type: functional; details: read-out: GI; summary of the method: as §2
# MOLM-13 [16] = assay: Cell cycle arrest in human MOLM-13 cells assessed as accumulation of G0/G1 phase cells at 5 uM incubated for 24 hrs by RNase A/PI staining based flow cytometry analysis (reference value: 38.14%); assay type: functional
# MOLM-13 [17] = assay: Induction of apoptosis in human MOLM-13 cells assessed as early apoptotic cells at 2.5 uM incubated for 48 hrs by Annexin V-FITC/PI staining based flow cytometric analysis (reference value: 4.10%); assay type: functional
# MOLM-13 [18] = assay: Induction of apoptosis in human MOLM-13 cells assessed as viable cells at 10 uM incubated for 48 hrs by Annexin V-FITC/PI staining based flow cytometric analysis (reference value: 92.24%); assay type: functional; details: read-out: Activity
# U-251 = assay: Antiproliferative activity against human U-251 cells assessed as cell growth inhibition at 10 uM incubated for 48 hrs by CCK8 assay relative to control; assay type: functional; details: read-out: GI; summary of the method: as §2
# MOLM-13 [19] = assay: Induction of apoptosis in human MOLM-13 cells assessed as necrotic cells at 5 uM incubated for 48 hrs by Annexin V-FITC/PI staining based flow cytometric analysis (reference value: 0.48%); assay type: functional
# MOLM-13 [20] = assay: Cell cycle arrest in human MOLM-13 cells assessed as accumulation of G2/M phase cells at 5 uM incubated for 24 hrs by RNase A/PI staining based flow cytometry analysis (reference value: 11.74%); assay type: functional
# MOLM-13 [21] = assay: Induction of apoptosis in human MOLM-13 cells assessed as necrotic cells at 10 uM incubated for 48 hrs by Annexin V-FITC/PI staining based flow cytometric analysis (reference value: 0.48%); assay type: functional
# A549 = assay: Antiproliferative activity against human A549 cells assessed as cell growth inhibition at 10 uM incubated for 48 hrs by CCK8 assay relative to control; assay type: functional; details: read-out: GI; summary of the method: as §2
# MOLM-13 [22] = assay: Induction of apoptosis in human MOLM-13 cells assessed as late apoptotic cells at 10 uM incubated for 48 hrs by Annexin V-FITC/PI staining based flow cytometric analysis (reference value: 3.17%); assay type: functional
# PBMC = assay: Cytotoxicity against human PBMC assessed as reduction in cell viability incubated for 48 hrs by CCK8 assay; assay type: toxicity, cell-based; summary of the method: as §1
# MOLM-13 [23] = assay: Cell cycle arrest in human MOLM-13 cells assessed as accumulation of G0/G1 phase cells at 2.5 uM incubated for 24 hrs by RNase A/PI staining based flow cytometry analysis (reference value: 38.14%); assay type: functional
# NB-4 [24] = assay: Antiproliferative activity against human NB4 cells assessed as cell growth inhibition at 10 uM incubated for 48 hrs by CCK8 assay relative to control; assay type: functional; details: read-out: GI; summary of the method: as §2
# MOLM-13 [25] = assay: Induction of apoptosis in human MOLM-13 cells assessed as early apoptotic cells at 5 uM incubated for 48 hrs by Annexin V-FITC/PI staining based flow cytometric analysis (reference value: 4.10%); assay type: functional
# MOLM-13 [26] = assay: Induction of apoptosis in human MOLM-13 cells assessed as late apoptotic cells at 5 uM incubated for 48 hrs by Annexin V-FITC/PI staining based flow cytometric analysis (reference value: 3.17%); assay type: functional
# HeLa = assay: Antiproliferative activity against human HeLa cells assessed as cell growth inhibition at 10 uM incubated for 48 hrs by CCK8 assay relative to control; assay type: functional; details: read-out: GI; summary of the method: as §2
# MOLM-13 [27] = assay: Cell cycle arrest in human MOLM-13 cells assessed as accumulation of G0/G1 phase cells at 10 uM incubated for 24 hrs by RNase A/PI staining based flow cytometry analysis (reference value: 38.14%); assay type: functional
smiles,measurement,setting,value
CCNC(=O)N1CCc2c(CC3CN(C(=O)OCc4ccccc4)C3)c3c(c(OC)c2[C@@H]1[C@H]1OC(=O)c2c1ccc(OC)c2OC)OCO3,IC50,JeKo-1 [1],6.97 µM
same,IC50,MOLM-13 [2],6.47 µM
same,IC50,NB-4 [3],10.4 µM
COc1ccc2c(c1OC)C(=O)O[C@@H]2[C@H]1c2c(c(CC3CN(C(=O)OCc4ccccc4)C3)c3c(c2OC)OCO3)CCN1C(=O)OC(C)(C)C,IC50,JeKo-1 [1],3.39 µM
same,viability at 5 µM,MOLM-13 [4],62%
same,Activity,MOLM-13 [5],46.7%
same,Activity,MOLM-13 [6],19.67%
same,Activity,MOLM-13 [7],4.35%
same,IC50,MOLM-13 [2],3.12 µM
same,Activity,MOLM-13 [8],16.36%
same,Activity,MOLM-13 [9],73.67%
same,inhibition of growth at 10 µM,MOLM-13 [10],79.8%
same,viability at 2.5 µM,MOLM-13 [11],90.1%
same,Activity,MOLM-13 [12],0.52%
same,Activity,MOLM-13 [13],82.44%
same,Activity,MOLM-13 [14],5.11%
same,inhibition of growth at 10 µM,JeKo-1 [15],74.3%
same,Activity,MOLM-13 [16],16.37%
same,Activity,MOLM-13 [17],5.01%
same,viability at 10 µM,MOLM-13 [18],53.5%
same,inhibition of growth at 10 µM,U-251,37.1%
same,Activity,MOLM-13 [19],2.41%
same,Activity,MOLM-13 [20],9.96%
same,Activity,MOLM-13 [21],3.2%
same,inhibition of growth at 10 µM,A549,57%
same,Activity,MOLM-13 [22],23.68%
same,Activity,PBMC,Non-Toxic
same,Activity,MOLM-13 [23],36.94%
same,inhibition of growth at 10 µM,NB-4 [24],60.5%
same,Activity,MOLM-13 [25],16.95%
same,Activity,MOLM-13 [26],18.62%
same,inhibition of growth at 10 µM,HeLa,62.7%
same,Activity,MOLM-13 [27],12.45%
same,IC50,NB-4 [3],5.25 µM
COc1ccc2c(c1OC)C(=O)O[C@@H]2[C@@H]1NCCc2c(CC3CN(C(=O)OCc4ccccc4)C3)c3c(c(OC)c21)OCO3,IC50,JeKo-1 [1],7.57 µM
same,IC50,MOLM-13 [2],7.78 µM
same,IC50,NB-4 [3],13.2 µM
COc1ccc2c(c1OC)C(=O)O[C@@H]2[C@H]1c2c(c(CC3CN(C(C)=O)C3)c3c(c2OC)OCO3)CCN1C,IC50,JeKo-1 [1],> 20 µM
same,IC50,MOLM-13 [2],> 20 µM
same,IC50,NB-4 [3],> 20 µM
COc1ccc2c(c1OC)C(=O)O[C@@H]2[C@H]1c2c(c(CC3CCC3)c3c(c2OC)OCO3)CCN1C(=O)OC(C)(C)C,inhibition of growth at 10 µM,MOLM-13 [10],53.1%
same,inhibition of growth at 10 µM,JeKo-1 [15],6.67%
same,inhibition of growth at 10 µM,U-251,< 5%
same,inhibition of growth at 10 µM,A549,< 5%
same,inhibition of growth at 10 µM,NB-4 [24],8.8%
same,inhibition of growth at 10 µM,HeLa,< 5%
COc1ccc2c(c1OC)C(=O)O[C@@H]2[C@H]1c2c(c(CC3CCCCC3)c3c(c2OC)OCO3)CCN1C(=O)OC(C)(C)C,inhibition of growth at 10 µM,MOLM-13 [10],29.3%
same,inhibition of growth at 10 µM,JeKo-1 [15],< 5%
same,inhibition of growth at 10 µM,U-251,< 5%
same,inhibition of growth at 10 µM,A549,< 5%
same,inhibition of growth at 10 µM,NB-4 [24],< 5%
same,inhibition of growth at 10 µM,HeLa,< 5%
CCC(C)Cc1c2c(c(OC)c3c1OCO3)[C@H]([C@H]1OC(=O)c3c1ccc(OC)c3OC)N(C(=O)OC(C)(C)C)CC2 (stereo not given in full),inhibition of growth at 10 µM,MOLM-13 [10],51.2%
same,inhibition of growth at 10 µM,JeKo-1 [15],24%
same,inhibition of growth at 10 µM,U-251,< 5%
same,inhibition of growth at 10 µM,A549,< 5%
same,inhibition of growth at 10 µM,NB-4 [24],9.33%
same,inhibition of growth at 10 µM,HeLa,6.92%
COc1ccc2c(c1OC)C(=O)O[C@@H]2[C@H]1c2c(c(CC3CCCC3)c3c(c2OC)OCO3)CCN1C(=O)OC(C)(C)C,inhibition of growth at 10 µM,MOLM-13 [10],51.3%
same,inhibition of growth at 10 µM,JeKo-1 [15],6.68%
same,inhibition of growth at 10 µM,U-251,12%
same,inhibition of growth at 10 µM,A549,< 5%
same,inhibition of growth at 10 µM,NB-4 [24],20.8%
same,inhibition of growth at 10 µM,HeLa,< 5%
Nc1ccn([C@@H]2O[C@H](CO)[C@@H](O)C2(F)F)c(=O)n1 [GEMCITABINE],inhibition of growth at 10 µM,MOLM-13 [10],74.1%
same,inhibition of growth at 10 µM,JeKo-1 [15],65.2%
same,inhibition of growth at 10 µM,U-251,69.7%
same,inhibition of growth at 10 µM,A549,62.3%
same,inhibition of growth at 10 µM,NB-4 [24],95.7%
same,inhibition of growth at 10 µM,HeLa,61.4%
